# ChEMBL document CHEMBL4152354, “A reusable magnetic nickel nanoparticle based catalyst for the aqueous synthesis of diverse heterocycles and their evaluation as potential anti-bacterial agent” (2018)
# What was measured:
# Format in all cases: functional
# Klebsiella pneumoniae [1] = assay: Antibacterial activity against Klebsiella pneumoniae MTCC 109 after 18 hrs by TTC staining based broth microdilution method; conditions: MTCC 109, 18 h
# Summary of the method: (§1)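 Broth microdilution in Mueller-Hinton broth. 50 µl of inoculum from a 0.5 McFarland suspension was added to 50 µl of compound, giving final concentrations of 0.024–400 mg/ml in DMSO. Sealed plates were incubated at 37°C for 18 h, then 50 µl of 0.5% TTC was added for 1 h in the dark. MIC was the lowest concentration with no visible growth (well stays clear). Triplicate; mean ± SD.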
# Escherichia coli = assay: Antibacterial activity against Escherichia coli MTCC 730 assessed as zone of inhibition at 100 uL after 24 hrs by agar well-diffusion method
# Summary of the method: (§2)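 Mueller-Hinton agar plates swabbed with a bacterial suspension adjusted to 1.5×10^8 CFU/ml. Each 5 mm well received 100 µl of compound, and plates were incubated at 37°C for 24 h. Chloramphenicol (30 mcg) was the positive control and DMSO the negative control. Inhibition zones around wells were measured manually, in triplicate.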
# Streptococcus pyogenes = assay: Antibacterial activity against Streptococcus pyogenes MTCC 1925 assessed as zone of inhibition at 100 uL after 24 hrs by agar well-diffusion method; summary of the method: as §2
# Salmonella enterica = assay: Antibacterial activity against Salmonella enterica MTCC 735 assessed as zone of inhibition at 100 uL after 24 hrs by agar well-diffusion method
# Bacillus cereus [2] = assay: Antibacterial activity against Bacillus cereus MTCC 430 assessed as zone of inhibition at 100 uL after 24 hrs by agar well-diffusion method; summary of the method: as §2
# Klebsiella pneumoniae [3] = assay: Antibacterial activity against Klebsiella pneumoniae MTCC 109 assessed as zone of inhibition at 100 uL after 24 hrs by agar well-diffusion method; summary of the method: as §2
# Bacillus cereus [4] = assay: Antibacterial activity against Bacillus cereus MTCC 430 after 18 hrs by TTC staining based broth microdilution method; conditions: MTCC 430, 18 h; summary of the method: as §1
SMILES,MIC (Klebsiella pneumoniae [1]) [µg/mL],inhibition zone (IZ) (Escherichia coli) [mm],inhibition zone (IZ) (Streptococcus pyogenes) [mm],inhibition zone (IZ) (Salmonella enterica) [mm],inhibition zone (IZ) (Bacillus cereus [2]) [mm],inhibition zone (IZ) (Klebsiella pneumoniae [3]) [mm],MIC (Bacillus cereus [4]) [µg/mL]
CCOc1ccc(C(c2c(O)c3ccccc3oc2=O)c2c(O)c3ccccc3oc2=O)cc1,780,13,20,11,12,19,3120
O=c1oc2ccccc2c(O)c1C(c1ccc(Cl)cc1)c1c(O)c2ccccc2oc1=O,190,23,24,10,19,25,390
O=c1oc2ccccc2c(O)c1C(c1ccccc1)c1c(O)c2ccccc2oc1=O,190,17,23,10,20,21,190
O=c1oc2ccccc2c(O)c1C(c1ccco1)c1c(O)c2ccccc2oc1=O,780,15,18,11,14,17,3120
CC1(C)CC(=O)C(C(C2=C(O)CC(C)(C)CC2=O)c2ccccc2)=C(O)C1,,0,0,0,0,0,
O=c1oc2ccccc2c(O)c1C(c1ccccc1Cl)c1c(O)c2ccccc2oc1=O,190,18,22,10,11,24,3120
CC1(C)CC(=O)C(C(C2=C(O)CC(C)(C)CC2=O)c2ccc([N+](=O)[O-])cc2)=C(O)C1,,0,0,0,15,14,
O=c1oc2ccccc2c(O)c1C(c1ccc(O)cc1)c1c(O)c2ccccc2oc1=O,3120,10,10,10,10,10,6250
O=c1oc2ccccc2c(O)c1C(c1ccc([N+](=O)[O-])cc1)c1c(O)c2ccccc2oc1=O,390,13,15,11,16,19,780
COc1ccc(C(c2c(O)c3ccccc3oc2=O)c2c(O)c3ccccc3oc2=O)cc1OC,780,15,13,10,16,18,780
COc1ccc(C(c2c(C)[nH][nH]c2=O)C2C(=O)NC(=O)NC2=O)cc1OC (centres undefined),390,16,17,10,15,21,780
COc1cc(C(C2=C(O)CC(C)(C)CC2=O)C2=C(O)CC(C)(C)CC2=O)cc(OC)c1OC,,0,0,0,0,0,
Cc1ccc(C(C2=C(O)CC(C)(C)CC2=O)C2=C(O)CC(C)(C)CC2=O)cc1,,0,0,0,0,0,
CCC(C1=C(O)CC(C)(C)CC1=O)C1=C(O)CC(C)(C)CC1=O,,0,0,0,0,0,
Cc1[nH][nH]c(=O)c1C(c1cccc(F)c1)C1C(=O)NC(=O)NC1=O (centres undefined),390,15,15,11,15,20,780
COc1ccc(C(c2c(C)[nH][nH]c2=O)C2C(=O)NC(=O)NC2=O)cc1 (centres undefined),3120,14,13,11,14,11,6250
COc1cc(C(c2c(C)[nH][nH]c2=O)C2C(=O)NC(=O)NC2=O)ccc1O (centres undefined),780,17,16,10,20,16,390

SMILES,MIC (Klebsiella pneumoniae [1]) [µg/mL],inhibition zone (IZ) (Escherichia coli) [mm],inhibition zone (IZ) (Streptococcus pyogenes) [mm],inhibition zone (IZ) (Salmonella enterica) [mm],inhibition zone (IZ) (Bacillus cereus [2]) [mm],inhibition zone (IZ) (Klebsiella pneumoniae [3]) [mm],MIC (Bacillus cereus [4]) [µg/mL]
CC1(C)CC(=O)C(C(C2=C(O)CC(C)(C)CC2=O)c2cccc(F)c2)=C(O)C1,,0,0,0,0,0,
Cc1[nH][nH]c(=O)c1C(c1ccc(Cl)cc1)C1C(=O)NC(=O)NC1=O (centres undefined),390,17,16,11,17,21,1560
COc1cc(C(c2c(C)[nH][nH]c2=O)C2C(=O)NC(=O)NC2=O)cc(OC)c1OC (centres undefined),390,13,17,11,13,19,1560
CC1(C)CC(=O)C(C(C2=C(O)CC(C)(C)CC2=O)c2ccc(Br)cc2)=C(O)C1,,11,10,0,11,11,
CN(C)c1ccc(C(C2=C(O)CC(C)(C)CC2=O)C2=C(O)CC(C)(C)CC2=O)cc1,,0,0,0,0,0,
Cc1ccc(C(c2c(C)[nH][nH]c2=O)C2C(=O)NC(=O)NC2=O)cc1 (centres undefined),3120,12,11,10,12,10,6250
Cc1[nH][nH]c(=O)c1C(c1cccc([N+](=O)[O-])c1)C1C(=O)NC(=O)NC1=O (centres undefined),780,11,14,10,13,15,1560
COc1ccc(C(C2=C(O)CC(C)(C)CC2=O)C2=C(O)CC(C)(C)CC2=O)cc1OC,,0,0,0,0,0,
Cc1[nH][nH]c(=O)c1C(c1ccccc1[N+](=O)[O-])C1C(=O)NC(=O)NC1=O (centres undefined),3120,11,12,10,14,13,6250
O=c1oc2ccccc2c(O)c1C(c1cccc(Br)c1)c1c(O)c2ccccc2oc1=O,390,19,21,11,13,20,3120
O=c1oc2ccccc2c(O)c1C(c1cccc(F)c1)c1c(O)c2ccccc2oc1=O,390,18,21,12,15,21,780
Cc1[nH][nH]c(=O)c1C(c1ccc(N(C)C)cc1)C1C(=O)NC(=O)NC1=O (centres undefined),3120,10,10,12,13,10,3120
CC1(C)CC(=O)C(C(C2=C(O)CC(C)(C)CC2=O)c2ccc(Cl)cc2)=C(O)C1,,0,0,0,0,0,
Cc1[nH][nH]c(=O)c1C(c1ccc(Br)cc1)C1C(=O)NC(=O)NC1=O (centres undefined),780,15,17,10,15,15,780
CCOc1ccc(C(C2=C(O)CC(C)(C)CC2=O)C2=C(O)CC(C)(C)CC2=O)cc1,,0,0,0,0,0,
Cc1ccc(C(c2c(O)c3ccccc3oc2=O)c2c(O)c3ccccc3oc2=O)cc1,390,19,25,10,18,20,390
